Where two headings read alike, the source gives them in different places. One block for each compound: values may come before it.
Tests used:
M3 = M3 (Homo sapiens, UniProt P20309); assay: M3 calcium mobilization assay in M3 CHO cells; assay type: cell-based; details: at 30 μM
Procedure, shortened: (§1)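 Test compound at 30 μM is added with an EC20 concentration of ACh. Readout is intracellular calcium mobilization in CHO cells expressing the given mAChR subtype; M2 and M4 cells are co-transfected with Gqi5 for calcium coupling. Values are means of at least three independent determinations.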

M5 [1] = molecular target: T1, M5 (Homo sapiens, UniProt P08912); assay: M5 fold-shift experiments of the ACh CRC in M5 CHO cells; assay type: cell-based; details: 30 μM compound
T1 sequence (P08912 1-532): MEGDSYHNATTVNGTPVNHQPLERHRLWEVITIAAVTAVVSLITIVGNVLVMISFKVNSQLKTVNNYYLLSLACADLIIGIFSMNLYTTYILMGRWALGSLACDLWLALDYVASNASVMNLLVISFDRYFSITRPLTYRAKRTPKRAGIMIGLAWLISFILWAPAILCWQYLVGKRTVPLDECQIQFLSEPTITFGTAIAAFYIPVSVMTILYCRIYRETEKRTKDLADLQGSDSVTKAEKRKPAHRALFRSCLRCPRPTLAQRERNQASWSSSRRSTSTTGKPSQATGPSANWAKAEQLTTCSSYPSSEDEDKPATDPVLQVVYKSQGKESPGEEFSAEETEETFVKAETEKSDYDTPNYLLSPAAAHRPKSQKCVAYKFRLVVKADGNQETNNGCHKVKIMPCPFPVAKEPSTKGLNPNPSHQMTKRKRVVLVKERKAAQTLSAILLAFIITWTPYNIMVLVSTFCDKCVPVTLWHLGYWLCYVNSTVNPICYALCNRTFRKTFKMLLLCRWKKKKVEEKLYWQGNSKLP
Procedure, shortened: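 Fold-shift assay in M5 CHO cells: a full ACh concentration-response curve is run with or without 30 μM test compound, read out as intracellular calcium mobilization. Potentiation is taken as the leftward shift of the ACh curve. Values are means of at least three independent determinations.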

M2 = molecular target: T2, M2 (Homo sapiens, UniProt P08172); assay: M2 calcium mobilization assay in M2 CHO cells co-transfected with Gqi5; assay type: cell-based
T2 sequence (P08172 1-466): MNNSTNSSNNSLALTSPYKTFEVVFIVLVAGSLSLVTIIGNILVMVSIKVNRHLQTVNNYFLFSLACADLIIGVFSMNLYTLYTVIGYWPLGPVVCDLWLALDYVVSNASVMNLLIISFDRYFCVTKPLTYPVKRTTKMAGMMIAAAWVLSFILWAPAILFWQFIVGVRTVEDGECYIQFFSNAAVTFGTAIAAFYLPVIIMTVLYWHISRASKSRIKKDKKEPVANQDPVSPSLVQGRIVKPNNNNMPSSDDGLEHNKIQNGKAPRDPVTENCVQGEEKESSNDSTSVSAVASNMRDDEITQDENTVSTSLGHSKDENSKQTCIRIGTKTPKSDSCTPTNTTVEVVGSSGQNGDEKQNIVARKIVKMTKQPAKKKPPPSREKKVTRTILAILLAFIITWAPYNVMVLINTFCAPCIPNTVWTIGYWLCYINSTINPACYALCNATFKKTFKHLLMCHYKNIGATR
Procedure, shortened: as §1

M4 = molecular target: T3, M4 (Homo sapiens, UniProt P08173); assay: M4 calcium mobilization assay in M4 CHO cells co-transfected with Gqi5; assay type: cell-based
T3 sequence (P08173 1-479): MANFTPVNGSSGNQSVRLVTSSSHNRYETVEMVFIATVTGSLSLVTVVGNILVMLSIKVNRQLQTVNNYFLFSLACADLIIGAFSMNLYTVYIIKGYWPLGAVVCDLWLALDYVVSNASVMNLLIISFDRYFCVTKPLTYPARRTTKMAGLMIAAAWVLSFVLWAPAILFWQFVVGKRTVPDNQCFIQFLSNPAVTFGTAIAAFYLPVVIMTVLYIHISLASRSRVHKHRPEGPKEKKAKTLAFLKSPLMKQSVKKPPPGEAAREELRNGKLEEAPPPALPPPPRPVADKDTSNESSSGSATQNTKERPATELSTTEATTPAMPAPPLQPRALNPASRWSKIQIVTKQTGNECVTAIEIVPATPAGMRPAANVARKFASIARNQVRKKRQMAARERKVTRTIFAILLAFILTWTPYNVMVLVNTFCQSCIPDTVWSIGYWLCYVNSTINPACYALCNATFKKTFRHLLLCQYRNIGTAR
Procedure, shortened: as §1

M5 [2] = molecular target: T1, M5; details: 30 μM compound; cited from earlier work
M5 [3] = molecular target: T1, M5; details: cited from earlier work
M1 = molecular target: T4, M1 (Homo sapiens, UniProt P11229); assay: M1 PAM intracellular calcium mobilization assay in M1 CHO cells; assay type: cell-based; details: at 30 μM
T4 sequence (P11229 1-460): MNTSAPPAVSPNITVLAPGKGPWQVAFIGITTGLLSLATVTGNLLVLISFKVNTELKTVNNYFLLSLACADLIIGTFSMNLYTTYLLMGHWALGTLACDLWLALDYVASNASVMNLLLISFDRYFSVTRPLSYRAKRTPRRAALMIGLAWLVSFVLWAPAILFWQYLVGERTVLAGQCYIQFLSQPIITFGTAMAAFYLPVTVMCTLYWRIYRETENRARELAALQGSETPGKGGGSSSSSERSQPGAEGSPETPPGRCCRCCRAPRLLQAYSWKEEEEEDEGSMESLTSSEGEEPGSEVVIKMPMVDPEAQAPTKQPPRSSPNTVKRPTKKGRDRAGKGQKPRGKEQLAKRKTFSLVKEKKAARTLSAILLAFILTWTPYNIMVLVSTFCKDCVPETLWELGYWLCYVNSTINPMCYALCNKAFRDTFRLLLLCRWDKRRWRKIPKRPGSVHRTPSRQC
Procedure, shortened: as §1

M1–M4 = assay: mAChR selectivity CRCs at M1-M5 CHO cells with submaximal ACh; assay type: cell-based; details: CRCs at M1-M5 CHO cells with EC20 of ACh
Procedure, shortened: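 Test compound concentration-response curves are run against an EC20 of ACh in mAChR-expressing CHO cells, read out as intracellular calcium mobilization. M2 and M4 lines are co-transfected with Gqi5. Response is expressed as % of ACh maximum. Values are means of at least three independent determinations.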

[4] = at 30 μM, cells co-transfected with Gqi5

Sequence of M3 (P20309 whole entry): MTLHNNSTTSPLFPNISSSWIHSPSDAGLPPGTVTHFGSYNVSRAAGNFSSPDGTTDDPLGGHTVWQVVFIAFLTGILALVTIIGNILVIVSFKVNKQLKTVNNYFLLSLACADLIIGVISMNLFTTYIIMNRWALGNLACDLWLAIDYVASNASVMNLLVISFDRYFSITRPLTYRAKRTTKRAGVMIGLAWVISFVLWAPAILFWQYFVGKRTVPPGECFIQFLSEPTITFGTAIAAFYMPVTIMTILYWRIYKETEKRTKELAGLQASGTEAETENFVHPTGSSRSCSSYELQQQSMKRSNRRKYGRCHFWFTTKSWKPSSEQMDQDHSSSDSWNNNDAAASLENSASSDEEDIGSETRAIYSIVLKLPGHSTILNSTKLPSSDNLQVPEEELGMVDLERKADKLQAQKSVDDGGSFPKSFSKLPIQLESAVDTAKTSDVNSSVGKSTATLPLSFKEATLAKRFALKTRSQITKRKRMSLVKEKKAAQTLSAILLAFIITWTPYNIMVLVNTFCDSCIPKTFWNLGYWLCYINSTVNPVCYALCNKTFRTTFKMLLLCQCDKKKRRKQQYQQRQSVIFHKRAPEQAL

elevation of an ACh EC20 / activation at M3 (M3): only modest activation
leftward shift of the ACh CRC at M5 (M5 [1]): > 50 fold
SMILES: O=C1C(=O)N(Cc2ccc(-c3ccccc3)cc2)c2ccc(OC(F)(F)F)cc21 [6a]

leftward shift of the ACh CRC at M5 (M5 [1]): > 50 fold
SMILES: O=C1C(=O)N(Cc2ccc(-c3ccsc3)cc2)c2ccc(OC(F)(F)F)cc21 [6b]

SMILES: O=C1C(=O)N(Cc2ccc(Br)cc2)c2ccccc21 [VU0119498]
activity at M2 (M2; Gi/o-coupled M2, cells co-transfected with Gqi5): devoid of activity
activity at M4 (M4; Gi/o-coupled M4, cells co-transfected with Gqi5): devoid of activity

SMILES: COc1ccc(CN2C(=O)C(=O)c3cc(OC(F)(F)F)ccc32)cc1 [VU0238429]
leftward shift of the ACh CRC at M5 (M5 [2]): 14 fold
increase of ACh affinity for M5 (M5 [3]; 30 μM compound): ~ 11 fold
displacement of [3H]-NMS from binding to M5 (M5 [3]): did not displace

elevation of an ACh EC20 at M1 (M1): no elevation
elevation of an ACh EC20 at M2 (M2; [4]): no elevation
elevation of an ACh EC20 / activation at M3 (M3): no elevation
elevation of an ACh EC20 at M4 (M4; [4]): no elevation
leftward shift of the ACh CRC at M5 (M5 [1]): ~ 5 fold
SMILES: O=C1C(=O)N(Cc2ccc(Oc3ccccc3)cc2)c2ccc(OC(F)(F)F)cc21 [VU0400265]

SMILES: COc1ccc(CN2C(=O)C(=O)c3ccc(OC(F)(F)F)cc32)cc1 [compound 11]
mAChR selectivity (M1–M4): lost

SMILES: O=C1C(=O)N(Cc2ccc(-c3ccccc3)cc2)c2cc(OC(F)(F)F)ccc21 [compound 12]
mAChR selectivity (M1–M4): lost

Source: article PMC3177601 (Bioorganic & medicinal chemistry letters, 2009)
